Source: PubChem (several laboratories)
Shown are actives, neighbours in structure and some others; about 1.7% of the full set was active somewhere.
Beta2AR agonist: human beta-2 adrenergic receptor agonism by FAP. Am2.2-beta2AR cells, FAP receptor internalization, flow cytometry. P07550. response, % (concentration not given with the values). actives 0.43% (n = 340,000);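 active means response above a set limit, near 3 SD of response in nonfluorescent compounds, cut at about 42% in these data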
CCR6 antag: CCR6 (human) receptor antagonism. inhibition, % at 20 µM. CHO-K1 CCR6 PathHunter beta-arrestin, luminescence, CCL20-stimulated. actives 0.49% (n = 340,000). AID 493098;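 active means compounds whose inhibition of the agonist-driven luminescence signal at 20 µM reaches about 50%, limit read from the data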;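 further: cells stimulated with CCL20 at 14 nM final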
APJ antag: blocks the human apelin receptor APJ; CHO-K1 APJ beta-arrestin complementation, luminescence; inhibition, % at 20 µM; actives 0.32% (n = 330,000); AID 2521;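 active means inhibition above about 40% at 20 µM, limit read from the data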;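 further: cells challenged with 10 nM apelin-13 agonist together with compound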
Target sequence (P35414 whole entry, looked up): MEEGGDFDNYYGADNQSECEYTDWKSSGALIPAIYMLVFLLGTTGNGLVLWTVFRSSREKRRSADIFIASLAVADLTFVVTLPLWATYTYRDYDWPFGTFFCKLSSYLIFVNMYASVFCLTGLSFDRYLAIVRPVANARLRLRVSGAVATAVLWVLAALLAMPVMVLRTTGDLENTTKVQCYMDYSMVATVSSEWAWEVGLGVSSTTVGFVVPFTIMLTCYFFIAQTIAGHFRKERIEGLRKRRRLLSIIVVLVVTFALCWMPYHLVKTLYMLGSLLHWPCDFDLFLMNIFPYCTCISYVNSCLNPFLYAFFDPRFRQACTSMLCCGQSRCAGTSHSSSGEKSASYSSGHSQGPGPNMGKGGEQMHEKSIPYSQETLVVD
CXCR6 inh: blocks human CXCR6 beta-arrestin recruitment; CHO-K1 PathHunter CXCR6 beta-arrestin, luminescence; inhibition, % at 20 µM; actives 0.36% (n = 360,000); AID 602244; in the data active means inhibition above about 34%, passing the limit was not always enough;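 further: antagonist mode with CXCL16 agonist at 10 nM final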
PfG6PD inh: PfG6PD (Plasmodium falciparum) enzyme inhibition | PfGluPho enzyme, NADPH resazurin-diaphorase fluorescence | inhibition, % at 20 µM | actives 0.78% (n = 350,000) | AID 504690;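 active means inhibition reaching at least a set limit at 20 µM in the primary screen, cut at about 59% in these data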
APJ agonist: agonists of human APJ apelin receptor; CHO-K1 APJ PathHunter beta-arrestin, luminescence; 0% DMSO wells, 100% apelin; actives 0.11% (n = 330,000); P35414; AID 2520; activation, % at 20 µM;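 active means activation more than six SD over the plate average, tested at 20 µM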
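Assay system: CHO-K1 cells stably expressing ProLink-tagged human APJ and arrestin–beta-gal acceptor. Compound dosing: 20 µM single point, 1% DMSO. Times: 16-18 h seeding, 90 min dark compound exposure, 60 min detection. Detection: beta-gal luminescence. Evaluation: APJ–arrestin association signal. Controls: negative DMSO alone, positive Apelin-13 at 10 nM.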
PfG6PD confirm: PfG6PD inhibition, single-dose confirmed; shares compounds with PfG6PD inh; recombinant PfGluPho, NADPH-diaphorase-resazurin fluorescence; inhibition, % at 20 µM; actives 34% (n = 2,400);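 active means inhibition of at least 50% at 20 µM in any single replicate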
Diaph ctr 10uM: inhibits diaphorase or oxidizes, flagging false PfG6PD hits; inhibition, % at 20 µM; shares compounds with PfG6PD inh; actives 39% (n = 820); diaphorase-coupled resazurin reduction, fluorescence, NADPH 10 uM;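 active means average inhibition reaching 50% or more with the compound at 20 µM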;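 further: resorufin red fluorescence formed as diaphorase reduces resazurin using NADPH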
Diaphorase 30uM: inhibits diaphorase or oxidizes, flagging false PfG6PD hits; shares compounds with PfG6PD inh; actives 29% (n = 820); inhibition, % at 20 µM; Diaphorase/resazurin coupled assay, resorufin fluorescence, 30 uM NADPH;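 active means inhibition averaging 50% or more, tested at 20 µM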
A number is an active result; n = inactive; x = no result given.

SMILES	Beta2AR agonist	CCR6 antag	APJ antag	CXCR6 inh	PfG6PD inh	APJ agonist	PfG6PD confirm	others
c1ccc(COn2nnc3ccccc32)c(COn2nnc3ccccc32)c1	n	n	n	n	n	n	n
COc1cc(O)c(NC(C)=O)c2nonc12	n	n	n	n	64.1	n	n
O=C(NC(=S)NNC(=O)c1ccccc1O)c1cccs1	n	n	n	n	n	n	x
O=C(O)c1ccc(-n2c(-c3cc(-c4ccco4)[nH]n3)n[nH]c2=S)cc1	n	n	n	n	59	n	56	Diaph ctr 10uM=n;Diaphorase 30uM=n
CCc1nnc(NC(=O)C(c2ccccc2)c2ccccc2)s1	n	n	n	n	n	n	x
CN(C)S(=O)(=O)c1cccc(NC(=S)N/N=C/c2ccc(O)c(O)c2O)c1	n	n	x	n	79.7	x	64.2	Diaph ctr 10uM=58.8;Diaphorase 30uM=61.3
CCOC(=O)c1cnc(-c2ccccc2)nc1N1CCOCC1	n	n	n	n	n	n	x
COc1ccc(CC(=S)N2CCOCC2)cc1	n	n	n	n	66.0	n	n
CC1(c2nnnn2-c2ccc3c(c2)OCCO3)CCC(=O)N1CCc1ccc(O)cc1 (stereo unspecified)	x	x	x	n	x	x	x
CCOC(=O)c1cnc2ccc(C(=O)OC)cc2c1NCCN1CCOCC1	n	n	n	n	71	n	n
CN(C)c1cc(Nc2ccc(O)cc2)c([N+](=O)[O-])c2nonc12	n	n	n	n	n	n	x
CCOCC(=O)Nc1nnc(COc2ccc(Cl)cc2)s1	n	n	n	n	62	n	n
CC(CNC(=O)CCS(=O)(=O)c1ccc2c(c1)NC(=O)CO2)c1ccccc1 (stereo unspecified)	n	n	n	n	n	n	x
CCOC(=O)C1CCN(C(=O)Nc2ccc3nc(-c4ccco4)c(-c4ccco4)nc3c2)CC1	n	n	n	n	71.3	n	n
CC(=O)NNC(=S)NC(=O)C(c1ccccc1)c1ccccc1	n	n	n	n	n	n	x
CC1=C/C(=N\OS(=O)(=O)c2ccccc2)C(C(C)C)=CC1=O	n	n	x	n	98	x	96	Diaph ctr 10uM=76;Diaphorase 30uM=63
COc1cccc(-c2cc(CNC(=O)[C@H]3O[C@@H](n4ccc(=O)[nH]c4=O)[C@H](O)[C@@H]3O)no2)c1	x	x	x	n	x	x	x
CC(CCl)n1c(=O)c2ccccc2n1S(C)(=O)=O (stereo unspecified)	x	x	x	n	x	x	x
COc1ccccc1Nc1nnc(SCc2cc(=O)n3ccsc3n2)s1	n	n	n	n	67	n	n
Clc1ccccc1-c1nnc2sc(CCc3ccccc3)nn12	n	n	n	n	60	n	n
O=[N+]([O-])c1cc(S(=O)(=O)N2CCCC2)ccc1O	n	n	n	n	n	n	x
COc1cc(NCCCCCCN)c2ncccc2c1OC	n	n	x	n	89.5	x	n
COc1ccc(NC(=O)/C=C/c2ccc(Br)o2)cn1	n	n	n	n	n	n	x
CCC(=O)Nc1c(C#N)c2nc3ccccc3nc2n1C1CCCCC1	n	n	n	n	n	n	x
O=C1Nc2ccc(Br)cc2/C1=C/c1ccc(C(=O)O)cc1	x	x	n	x	x	n	x
CC1CC=CCC1(CO)CO (stereo unspecified)	n	n	x	n	n	x	x
CCc1ccc(S(=O)(=O)/N=C2\C=C(Nc3ccc(C(=O)O)cc3)C(=O)c3ccccc32)cc1	n	n	n	n	65	n	n
